Source: ChEMBL document CHEMBL3286113, “New potent antibacterial oxazolidinone (MRX-I) with an improved class safety profile” (J Med Chem, 2014)
Converted amounts (≈) assume the structure as drawn. The source made the active and inactive calls. The calls are words filed in the database; no cut-off is given here.

Columns and labels:
[1] = tested on: Streptococcus pneumoniae; experiment: Antibacterial activity against penicillin-sensitive Streptococcus pneumoniae isolate 0806; format: functional
[2] = tested on: Rattus norvegicus; experiment: Acute toxicity in rat administered as single dose; format: organism-based; settings: in vivo
[3] = Half life in po dosed dog; format: ADME, organism-based, Canis lupus familiaris; settings: in vivo
[4] = tested on: Streptococcus pneumoniae; experiment: Antibacterial activity against Streptococcus pneumoniae assessed as time required for growth inhibition; format: functional
[5] = Cmax in female rat at 5 mg/kg, po; format: ADME, organism-based; design: dose 5 mg/kg, route oral; settings: in vivo
[6] = Oral bioavailability in rat; format: ADME, organism-based; settings: in vivo
[7] = AUC (0 to infinity) in fasted human at 600 mg, po administered as single dose; format: ADME, organism-based; design: dose 600 mg, route oral, time infinity; settings: plasma
Outline: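 Single-dose, three-period Latin-square crossover in 12 healthy volunteers (6 of each gender). Each received single oral 300, 600 and 900 mg doses under fasting conditions, with a 1-week washout between doses. PK parameters, including AUC0−inf, came from a noncompartmental model.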

[8] = AUC (0 to t) in female rat at 15 mg/kg, po; format: ADME, organism-based; design: dose 15 mg/kg, route oral; settings: plasma
Outline: (§1)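 Rat PK by gender, with single oral doses of 5, 15 and 45 mg/kg and an iv dose of 5 mg/kg. Tmax, Cmax, T1/2 and AUC0−t were reported per gender.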

[9] = Half life in po dosed mouse; format: ADME, organism-based; settings: in vivo
[10] = tested on: Streptococcus mitis; experiment: Antibacterial activity against Streptococcus mitis; format: functional
[11] = tested on: Rattus norvegicus; experiment: Toxicity in female rat assessed as effect on neutrophil count at 200 to 300 mg/kg/day, po bid administered for 4 weeks (reference value: 22.4%); format: organism-based; design: route oral; settings: in vivo, 672 h
[12] = AUC (0 to t) in male rat at 45 mg/kg, po; format: ADME, organism-based; design: dose 45 mg/kg, route oral; settings: plasma; outline: as §1
[13] = tested on: Staphylococcus aureus; experiment: Antibacterial activity against methicillin-resistant Staphylococcus aureus isolate 0612 in po dosed mouse systemic infection model; format: functional; settings: isolate 0612, po
[14] = tested on: Enterococcus; experiment: Bacteriostatic activity against vancomycin-sensitive Enterococcus; format: functional
[15] = tested on: Staphylococcus aureus; experiment: Antibacterial activity against methicillin-sensitive Staphylococcus aureus isolate 15; format: functional
[16] = AUC (0 to 24 hrs) in female rat at 200 mg/kg/day, po bid administered for 4 weeks; format: ADME, organism-based; design: dose 200 mg/kg/day, time < 24 hr, route oral; settings: plasma
Outline: (§2)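 Repeat-dose toxicity study in rats (10/gender/group) dosed orally twice daily for 4 weeks, then a 4-week recovery period; the top dose was raised from 200 to 300 mg/kg/day on day 15. Blood was taken on days 1, 14 and 28 for toxicokinetics, and AUC0−24 was reported for females.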

[17] = tested on: Rattus norvegicus; experiment: Toxicity in female rat assessed as effect on reticulocyte count at 200 to 300 mg/kg/day, po bid administered for 4 weeks (reference value: 1.48%); format: organism-based; design: route oral; settings: in vivo, 672 h
[18] = Cmax in male rat at 5 mg/kg, po; format: ADME, organism-based; design: dose 5 mg/kg, route oral; settings: in vivo
[19] = target: Cytochrome P450 3A4 (Homo sapiens, UniProt P08684); experiment: Inhibition of CYP3A4 (unknown origin) at 1 to 200 uM; format: ADME
[20] = tested on: Rattus norvegicus; experiment: Toxicity in female rat assessed as effect on mean corpuscular volume at 100 mg/kg/day, po bid administered for 4 weeks (reference value: 53.72 fL); format: organism-based; design: route oral; settings: in vivo, 672 h
[21] = Cmax in fasted human at 900 mg, po administered as single dose; format: ADME, organism-based; design: dose 900 mg, route oral; settings: in vivo
Outline: (§3)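 Healthy volunteers (12; six of each sex) in a three-period Latin-square crossover. Each received single oral doses of 300, 600 and 900 mg under fasting conditions, with a 1-week washout between doses. Parameters from a noncompartmental model.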

[22] = tested on: Rattus norvegicus; experiment: Toxicity in rat assessed as mortality at 20 to 300 mg/kg, po bid administered for 4 weeks measured on day 1 to day 28; format: organism-based; design: dose 20-300 mg/kg, route oral; settings: in vivo, 672 h
Outline: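 Rats, 10 per gender per group, given drug orally twice daily at 20, 100 and 200/300 mg/kg/day for 4 weeks, then a 4-week recovery period. The top dose of 200 mg/kg/day was raised to 300 mg/kg/day on day 15. The comparator was dosed the same way at 100 and 200 mg/kg/day. Monitoring covered mortality, body weight, hematology and bone marrow, with blood taken for TK on days 1, 14 and 28.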

[23] = tested on: Staphylococcus aureus; experiment: Antibacterial activity against Staphylococcus aureus assessed as low frequency of spontaneous resistance; format: functional, organism-based
[24] = tested on: Staphylococcus aureus; experiment: Antibacterial activity against Staphylococcus aureus measured after 1 serial passage; format: functional
[25] = tested on: Staphylococcus aureus; experiment: Antibacterial activity against methicillin-sensitive Staphylococcus aureus ATCC 29213; format: functional
[26] = target: MAO-A (Homo sapiens, UniProt P21397); experiment: Ratio of compound IC50 to linezolid IC50 for human recombinant MAO-A by luciferin-based luminescence assay; format: ADME; settings: read-out: Ratio IC50
[27] = tested on: Staphylococcus saprophyticus; experiment: Antibacterial activity against Staphylococcus saprophyticus; format: functional
[28] = Clastogenicity in CHL cells assessed as induction of structural chromosomal aberration at 50 to 400 ug/mL measured over 6 hrs in absence of metabolic activation; format: toxicity, cell-based, Cricetulus griseus; settings: chinese hamster
Outline: (§4)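 Chinese hamster lung cells scored for structural chromosome aberrations with or without metabolic activation. Exposure was 50–400 μg/mL over 6 h, or 25–200 μg/mL over 24 h.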

[29] = AUC (0 to t) in female rat at 45 mg/kg, po; format: ADME, organism-based; design: dose 45 mg/kg, route oral; settings: plasma; outline: as §1
[30] = tested on: Streptococcus pneumoniae; experiment: Antibacterial activity against penicillin-resistant Streptococcus pneumoniae isolate 0613; format: functional
[31] = tested on: Staphylococcus aureus; experiment: Antibacterial activity against Staphylococcus aureus; format: functional
[32] = tested on: L5178Y; experiment: Mutagenicity in mouse tk +/- L5178Y cells assessed as increase in gene mutation frequency at 62.5 to 1000 ug/mL in absence of S9 fraction
[33] = species on record: Rattus norvegicus; experiment: Drug uptake in rat measured over 7 days; format: ADME, organism-based; settings: in vivo, 168 h
[34] = tested on: Staphylococcus epidermidis; experiment: Antibacterial activity against methicillin-sensitive Staphylococcus epidermidis; format: functional
[35] = target: Cytochrome P450 1A2 (Homo sapiens, UniProt P05177); experiment: Inhibition of CYP1A2 (unknown origin) at 1 to 200 uM; format: ADME
[36] = Clastogenicity in CHL cells assessed as induction of structural chromosomal aberration at 50 to 400 ug/mL measured over 6 hrs in presence of metabolic activation; format: toxicity, cell-based, Cricetulus griseus; settings: chinese hamster; outline: as §4
[37] = Half life in female rat at 15 mg/kg, po; format: ADME, organism-based; design: dose 15 mg/kg, route oral; settings: in vivo
[38] = tested on: Mus musculus; experiment: Dose normalized AUC (0 to t) in po dosed mouse; format: ADME, organism-based; settings: in vivo
[39] = Cmax in fasted human at 300 mg, po administered as single dose; format: ADME, organism-based; design: dose 300 mg, route oral; settings: in vivo; outline: as §3
[40] = AUC (0 to 24 hrs) in female rat at 100 mg/kg/day, po bid administered for 4 weeks; format: ADME, organism-based; design: time < 24 hr, dose 100 mg/kg/day, route oral; settings: plasma; outline: as §2
[41] = tested on: Staphylococcus aureus; experiment: Antibacterial activity against methicillin-resistant Staphylococcus aureus isolate 0605 in mouse thigh infection model assessed as reduction of log10 CFU per thigh at 10 mg/kg, po; format: functional
[42] = Tmax in female rat at 45 mg/kg, po; format: ADME, organism-based; design: dose 45 mg/kg, route oral; settings: in vivo
Outline: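 Male and female rats received single oral doses of 5, 15 or 45 mg/kg, with 5 mg/kg iv as a reference arm. Tmax was read from the plasma concentration–time profile for each gender.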

[43] = tested on: Homo sapiens; experiment: Toxicity in human assessed as change in neutrophil count at 600 to 800 mg, po administered as single dose with meal on day 1 and day 15 followed by bid with meal on day 2 to day 14 measured during compound treatment; format: organism-based; settings: in vivo

Sequence of Cytochrome P450 1A2 (P05177 whole entry): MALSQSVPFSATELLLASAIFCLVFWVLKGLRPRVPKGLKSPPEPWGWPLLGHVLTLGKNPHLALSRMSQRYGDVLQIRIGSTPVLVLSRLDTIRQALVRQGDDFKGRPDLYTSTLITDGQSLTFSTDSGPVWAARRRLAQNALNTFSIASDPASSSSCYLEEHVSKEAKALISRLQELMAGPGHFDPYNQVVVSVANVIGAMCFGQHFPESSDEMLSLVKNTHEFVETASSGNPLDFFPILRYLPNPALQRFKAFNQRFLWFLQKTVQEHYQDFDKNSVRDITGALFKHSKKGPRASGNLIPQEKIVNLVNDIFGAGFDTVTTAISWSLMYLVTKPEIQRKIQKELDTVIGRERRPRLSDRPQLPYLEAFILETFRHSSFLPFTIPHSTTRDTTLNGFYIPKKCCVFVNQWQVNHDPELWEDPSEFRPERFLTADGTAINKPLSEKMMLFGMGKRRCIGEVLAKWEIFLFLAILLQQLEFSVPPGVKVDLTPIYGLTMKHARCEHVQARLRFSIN
Sequence of MAO-A (P21397 whole entry): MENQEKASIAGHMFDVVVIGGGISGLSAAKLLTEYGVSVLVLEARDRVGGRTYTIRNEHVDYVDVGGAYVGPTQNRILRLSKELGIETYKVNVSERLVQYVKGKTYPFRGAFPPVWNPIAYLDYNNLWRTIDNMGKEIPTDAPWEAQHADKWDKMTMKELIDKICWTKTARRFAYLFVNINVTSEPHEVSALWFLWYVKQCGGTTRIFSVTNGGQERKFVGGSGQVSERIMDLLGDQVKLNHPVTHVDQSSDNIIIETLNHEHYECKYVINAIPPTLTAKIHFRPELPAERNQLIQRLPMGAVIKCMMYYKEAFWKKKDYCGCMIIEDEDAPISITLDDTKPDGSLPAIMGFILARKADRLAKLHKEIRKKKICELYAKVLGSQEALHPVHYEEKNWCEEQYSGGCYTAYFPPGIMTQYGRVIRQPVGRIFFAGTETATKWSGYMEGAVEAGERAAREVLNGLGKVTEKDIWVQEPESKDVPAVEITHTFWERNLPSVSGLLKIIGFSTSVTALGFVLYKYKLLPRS
Sequence of Cytochrome P450 3A4 (P08684 whole entry): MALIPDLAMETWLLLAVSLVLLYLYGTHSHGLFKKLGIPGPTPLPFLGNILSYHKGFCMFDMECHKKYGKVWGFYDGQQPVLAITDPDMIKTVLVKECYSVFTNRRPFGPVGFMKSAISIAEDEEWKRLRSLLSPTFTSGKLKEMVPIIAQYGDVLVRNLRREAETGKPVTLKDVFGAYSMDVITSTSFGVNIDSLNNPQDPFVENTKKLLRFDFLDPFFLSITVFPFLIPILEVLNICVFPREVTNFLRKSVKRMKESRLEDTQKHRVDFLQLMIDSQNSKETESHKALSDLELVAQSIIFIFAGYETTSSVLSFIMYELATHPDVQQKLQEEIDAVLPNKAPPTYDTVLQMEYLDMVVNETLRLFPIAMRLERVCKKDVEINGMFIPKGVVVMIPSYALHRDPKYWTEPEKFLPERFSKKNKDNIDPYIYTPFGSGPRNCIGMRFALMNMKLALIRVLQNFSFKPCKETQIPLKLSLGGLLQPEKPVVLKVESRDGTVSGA

Compound: O=C1C=CN(c2c(F)cc(N3C[C@H](CNc4ccon4)OC3=O)c(F)c2F)CC1 [CONTEZOLID]
- MIC [1]: 2 µg/mL (≈ 4.9 µM)
- Activity [2]: 5000 mg/kg
- half-life [3]: 180 min
- Time [4]: 1.8 h
- Cmax [5]: 9390 ng/mL
- bioavailability [6]: 109%
- AUC(0-inf) [7]: 48300 ng·h/mL
- AUC(0-t) [8]: 64700 ng·h/mL
- half-life [9]: 60 min
- MIC50 [10]: 0.5 µg/mL (≈ 1.22 µM)
- MIC90 [10]: 1 µg/mL (≈ 2.45 µM)
- Activity [11]: 26.4%
- AUC(0-t) [12]: 93800 ng·h/mL
- ED50 [13]: 7.2 mg/kg
- MIC50 [14]: 1 µg/mL (≈ 2.45 µM)
- MIC90 [14]: 1 µg/mL (≈ 2.45 µM)
- MIC [15]: 2 µg/mL (≈ 4.9 µM)
- AUC at 24 h [16]: 626 µg·h/mL
- Activity [17]: 1.26%
- Cmax [18]: 4600 ng/mL
- inhibition (INH) [19]: Not Active
- Activity [20]: 54.78 fL
- Cmax [21]: 15200 ng/mL
- Activity [22]: Non-toxic
- Activity [23]: Active
- MIC [24]: 2 µg/mL (≈ 4.9 µM)
- MIC [25]: 1 µg/mL (≈ 2.45 µM)
- selectivity ratio [26]: 3
- MIC50 [27]: 0.5 µg/mL (≈ 1.22 µM)
- MIC90 [27]: 1 µg/mL (≈ 2.45 µM)
- Activity [28]: Non-toxic
- AUC(0-t) [29]: 230 µg·h/mL
- MIC [30]: 2 µg/mL (≈ 4.9 µM)
- MIC [31]: 2 µg/mL (≈ 4.9 µM)
- Activity [32]: Non-toxic
- Drug uptake [33]: Not Active
- MIC [34]: 0.25 µg/mL (≈ 0.612 µM)
- MIC50 [34]: 0.25 µg/mL (≈ 0.612 µM)
- MIC90 [34]: 0.5 µg/mL (≈ 1.22 µM)
- inhibition (INH) [35]: Not Active
- Activity [36]: Non-toxic
- half-life [37]: 88.2 min
- AUCt/dose [38]: 1654 ng·h/mL/mg/kg
- Cmax [39]: 8070 ng/mL
- AUC at 24 h [40]: 319 µg·h/mL
- deltalog10CFU [41]: 2.47
- Tmax [42]: 1.67 h
- Activity [43]: Non-toxic
